From ChEMBL document CHEMBL2021847, “Identification of fused-ring alkanoic acids with improved pharmacokinetic profiles that act as G protein-coupled receptor 40/free fatty acid receptor 1 agonists” (J Med Chem, 2012) come the findings set out here.

Data set [1] addresses T1, Free fatty acid receptor 1 (Homo sapiens, UniProt O14842). The data set is described as follows: Agonist activity at human […] receptor expressed in CHO cells assessed as increase in intracellular calcium concentration after 90 secs by FLIPR assay in presence of 0.1% BSA. In kind it is functional, cell-based. The gist of the method: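 CHO dhfr cells stably expressing human GPR40/FFA1 (NM_005303) plated and held overnight at 37 °C in 5% CO2. Loaded 60 min at 37 °C with Fluo 4-AM 2.5 μg/mL, probenecid 2.5 mmol/L and 0.1% fatty acid-free BSA. Compounds added over a concentration range, Ca2+ rise followed 90 s. Response scaled between vehicle (0%) and 10 μM γ-linolenic acid (100%).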
In general terms: Calcium assays in cells follow changes in intracellular calcium, usually with a dye or a luminescent sensor.

Data set [2] has as its target T1, Free fatty acid receptor 1. The data set is described as follows: Displacement of 3-[4-({2',6'-dimethyl-6-[(4-[3H])-phenylmethoxy]biphenyl-3-yl}methoxy)phenyl] propanoic acid from human GPR40 receptor expressed in CHO cells after 90 mins by scintillation counting in presence of 0.2% BSA. In kind it is cell-based. Put shortly: (§1)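 Membranes from CHO lines stably expressing human or rat GPR40/FFA1, in Tris-HCl pH 7.5 with EDTA, protease inhibitors, 0.05% CHAPS and 0.2% fatty acid-free BSA. Tritiated ligand at 2 or 6 nmol/L with graded test compound, 90 min at room temperature. Filter harvest, scintillation counting. Nonspecific binding with 10 μmol/L unlabeled ligand. IC50 by nonlinear regression, Ki via Cheng–Prusoff with measured Kd. Averages of n = 2 or 3.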

In data set [3] the target is Free fatty acid receptor 1 (Rattus norvegicus, UniProt Q8K3T4). As to the kind of experiment: Displacement of 3-[4-({2',6'-dimethyl-6-[(4-[3H])-phenylmethoxy]biphenyl-3-yl}methoxy)phenyl] propanoic acid from rat GPR40 receptor expressed in CHO cells after 90 mins by scintillation counting in presence of 0.2% BSA. It counts as cell-based. Put shortly:
as §1

The nature of data set [4]: Octanol-water partition coefficient, log D of the compound at pH 7.4 by reverse-phase liquid chromatography. It counts as physicochemical.
Data set [5] concerns Rattus norvegicus. As to the kind of experiment: Antidiabetic activity in Wistar fatty rat assessed as decrease in plasma glucose level at 1 to 10 mg/kg, po administered as single dose 1 hr prior to glucose challenge measured after 120 mins by OGTT. It counts as functional, organism-based. The gist of the method:
(§2)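 Female Wistar fatty rats aged 17−19 weeks, fasted overnight. Dosed orally in 0.5% methylcellulose (vehicle control), then given oral glucose 1 g/kg 1 h later. Tail-vein blood taken pre-dose, at 0, and at 10, 30, 60 and 120 min. Glucose by autoanalyzer, insulin by RIA. Glucose AUC0−120 min and incremental insulin AUC0−120 min calculated. n = 6, one-tailed Williams test versus vehicle.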

Data set [6] has as its system Rattus norvegicus. The data set is described as follows: Antidiabetic activity in Wistar fatty rat assessed as increase in plasma insulin level at 1 to 10 mg/kg, po administered as single dose 1 hr prior to glucose challenge measured after 120 mins by OGTT. It counts as functional, organism-based. The gist of the method:
as §2

Data set [7] relates to Rattus norvegicus. The data set is described as follows: Antidiabetic activity in po dosed Wistar fatty rat assessed as decrease in plasma glucose level administered as single dose 1 hr prior to glucose challenge measured after 120 mins by OGTT. It counts as functional. The note with it: read-out: MED. The gist of the method:
as §2

The subject of data set [8] is Rattus norvegicus. The data set is described as follows: Antidiabetic activity in po dosed Wistar fatty rat assessed as increase in plasma insulin level administered as single dose 1 hr prior to glucose challenge measured after 120 mins by OGTT. In kind it is functional. The note with it: read-out: MED. Put shortly: as §2
The subject of data set [9] is Rattus norvegicus. As to the kind of experiment: Antidiabetic activity in Wistar fatty rat assessed as decrease in plasma glucose level at 10 mg/kg, po administered as single dose 4 hrs prior to glucose challenge measured after 120 mins by OGTT. It counts as functional, organism-based. Details: dose 10 mg/kg. Put shortly: (§3)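 Female Wistar fatty rats aged 17−19 weeks, fasted overnight. Given compound orally (10 mg/kg) or vehicle (0.5% methylcellulose), with oral glucose 1 g/kg 4 h later. Tail-vein sampling pre-dose, at 0, and at 10–120 min. Glucose by autoanalyzer, insulin by RIA.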

Data set [10] deals with Rattus norvegicus. The data set is described as follows: Antidiabetic activity in Wistar fatty rat assessed as increase in plasma insulin level at 10 mg/kg, po administered as single dose 4 hrs prior to glucose challenge measured after 120 mins by OGTT. It counts as functional, organism-based. Details: dose 10 mg/kg. The gist of the method: as §3
The target in data set [11] is T1, Free fatty acid receptor 1. As to the kind of experiment: Agonist activity at human […] receptor expressed in CHO cells assessed as increase in intracellular calcium concentration at 10 uM after 90 secs by FLIPR assay in presence of 0.1% BSA relative to control. In kind it is functional, cell-based. Put shortly:
(§4)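 CHO dhfr cells stably expressing human GPR40/FFA1 (NM_005303) plated, incubated overnight at 37 °C in 5% CO2. Loaded 60 min at 37 °C with Fluo 4-AM (2.5 μg/mL), probenecid (2.5 mmol/L), 0.1% fatty acid-free BSA. Ca2+ rise monitored by FLIPR for 90 s after compound addition. Response expressed as % of 10 μM γ-linolenic acid response, vehicle-corrected.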

In data set [12] the target is T1, Free fatty acid receptor 1. As to the kind of experiment: Agonist activity at human […] receptor expressed in CHO cells assessed as increase in intracellular calcium concentration at 1 uM after 90 secs by FLIPR assay in presence of 0.1% BSA relative to control. It counts as functional, cell-based. Put shortly: as §4

Active and inactive are the calls of the source. The calls are words filed in the database; no cut-off is given here.

Chain of Free fatty acid receptor 1 (Rattus norvegicus, UniProt Q8K3T4) (Q8K3T4 whole entry): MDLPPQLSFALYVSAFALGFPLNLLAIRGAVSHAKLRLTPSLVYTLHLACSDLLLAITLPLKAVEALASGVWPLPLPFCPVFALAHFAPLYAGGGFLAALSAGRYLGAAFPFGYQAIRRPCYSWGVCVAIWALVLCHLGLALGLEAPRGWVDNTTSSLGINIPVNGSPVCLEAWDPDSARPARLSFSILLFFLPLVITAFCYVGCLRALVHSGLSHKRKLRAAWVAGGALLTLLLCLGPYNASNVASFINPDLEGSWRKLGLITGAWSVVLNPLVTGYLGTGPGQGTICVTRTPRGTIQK
T1 sequence (O14842 whole entry): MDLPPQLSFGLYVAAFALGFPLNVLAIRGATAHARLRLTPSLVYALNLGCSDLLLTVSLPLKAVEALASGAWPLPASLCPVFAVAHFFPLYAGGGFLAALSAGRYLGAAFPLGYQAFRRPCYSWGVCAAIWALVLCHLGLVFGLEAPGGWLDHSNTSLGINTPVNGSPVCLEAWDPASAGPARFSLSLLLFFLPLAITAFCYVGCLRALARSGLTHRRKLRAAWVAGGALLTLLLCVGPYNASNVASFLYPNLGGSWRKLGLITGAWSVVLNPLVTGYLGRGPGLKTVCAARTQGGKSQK

On to `O=C(O)CC1COc2cc(OCc3cccc(-c4csc5ccccc45)c3)ccc21` (centres undefined), for which, in data set [1], the 50% effective concentration (EC50) (usually the concentration needed to bring the measured effect to its halfway point) amounted to 39 nM. The values for the Ki in data set [2] and in data set [3] were 290 nM and > 10000 nM, respectively. For the same molecule, the chromatographic logD (as a rule, lipophilicity estimated from chromatographic retention) in data set [4] was determined as 3.99.
As for `Cc1cccc(C)c1-c1cccc(COc2ccc3c(c2)CCCCC3CC(=O)O)c1` (centres undefined), the EC50 in data set [1] came to 940 nM. Also, the chromatographic logD in [4] worked out at 5.02.
Regarding `CCOCCOc1cc(C)c(-c2cccc(COc3ccc4c(c3)CC(C(=O)O)C4)c2)c(C)c1` (centres undefined), the EC50 in data set [1] was 960 nM. Moreover, the Ki in data set [2] and in [3] was > 10000 nM in each case. In [4], this molecule came in with a chromatographic logD of 4.11.
For the molecule `Cc1cccc(C)c1-c1cccc(COc2ccc3c(c2)CCCC3CC(=O)O)c1` (centres undefined), in data set [1], the EC50 is 27 nM. This molecule yielded a chromatographic logD in data set [4] of 4.7.
Take `CCOCCOc1cc(C)c(-c2cccc(COc3ccc4c(c3)CCC(CC(=O)O)C4)c2)c(C)c1` (centres undefined): the EC50 in [1] was found to be 510 nM. In addition, the values for the Ki in data set [2] and in data set [3] were 2100 nM and > 10000 nM, respectively. The chromatographic logD in [4] came out at 4.67.
The like results for `CCOCCOc1cc(C)c(-c2cccc(COc3ccc4c(c3)CC(CC(=O)O)C4)c2)c(C)c1` (centres undefined) were, in that order, 84 nM, 270 nM, > 10000 nM and 4.39.
In the same order, the values of `COc1ccc(COc2ccc3c(c2)OCC3CC(=O)O)cc1-c1c(C)cccc1C` (centres undefined) are 24 nM, 130 nM, 1600 nM and 3.31.
For `Cc1cccc(C)c1-c1cccc(COc2ccc3c(n2)CCC3CC(=O)O)c1` (centres undefined), the EC50 in data set [1] was 570 nM. Also, the inhibition constant Ki in data set [2] and in [3] was > 10000 nM each time. In data set [4], this molecule gave a chromatographic logD of 3.88.
In the case of `CCOCCOc1cc(C)c(-c2cccc(COc3ccc4c(c3)OCC4CC(=O)O)c2)c(C)c1` (centres undefined), in [3], the inhibition constant (Ki) (usually the dissociation constant of the complex between target and ligand, obtained from inhibition or displacement) came out at 200 nM. In data set [4], this molecule displayed a chromatographic logD of 3.83. Further, the result in the data set with Rattus norvegicus [5], in the data set with Rattus norvegicus [6], in the data set with Rattus norvegicus [9] and in the data set on Rattus norvegicus [10] was Active. The minimal effective dose with Rattus norvegicus [7] and with Rattus norvegicus [8] was 10 mg/kg each time.
On to `Cc1cccc(C)c1-c1cc(COc2ccc3c(c2)OCC3CC(=O)O)ccc1OCc1ccccc1` (centres undefined), for which the EC50 in [1] turned out to be 10 nM. For the same molecule, the Ki worked out at 6.9 nM in data set [2] and 170 nM in data set [3]. Also, in [4], the chromatographic logD came to 4.53.
For the molecule `Cc1ccc2ccccc2c1-c1cccc(COc2ccc3c(c2)OCC3CC(=O)O)c1` (centres undefined), the EC50 in [1] came out at 21 nM. The Ki stood at 41 nM in [2] and 470 nM in [3]. The same molecule had a chromatographic logD in data set [4] of 4.33.
As to `Cc1cccc(C)c1-c1cccc(COc2ccc3c(c2)OCC3CC(=O)O)c1` (centres undefined), the EC50 in [1] worked out at 27 nM. The chromatographic logD in data set [4] was 3.88.
On to `Cc1ccc(-c2cccc(COc3ccc4c(c3)OCC4CC(=O)O)c2)c(C)c1` (centres undefined), for which, in data set [1], the concentration giving a half-maximal response (EC50) is 29 nM. Further, the Ki was determined as 57 nM in data set [2] and 1600 nM in [3]. In data set [4], the chromatographic logD is 4.15.
In the same order, the values of `Cc1cccc(C)c1-c1cccc(COc2ccc3c(c2)CC3CC(=O)O)c1` (centres undefined) are 69 nM, 1200 nM, > 10000 nM and 4.12.
With `Cc1cccc(C)c1-c1cccc(COc2ccc3c(ccn3CC(=O)O)c2)c1`, the Ki in data set [2] and in data set [3] was > 10000 nM in each case. For the same molecule, the Efficacy was determined as 101% in [11] and 2% in [12]. This molecule also yielded a chromatographic logD in data set [4] of 3.93.
Regarding `Cc1cccc(C)c1-c1cccc(COc2ccc3c(c2)CCC3CC(=O)O)c1` (centres undefined), the EC50 in data set [1] is 33 nM. In addition, the chromatographic logD in data set [4] was 4.4.
Regarding `CCOCCOc1cc(C)c(-c2cccc(COc3ccc4c(c3)CCC(C(=O)O)C4)c2)c(C)c1` (centres undefined), the EC50 in [1] was 140 nM. For the same molecule, the Ki in data set [2] is 280 nM; in [3] it was > 10000 nM. In addition, the chromatographic logD in data set [4] is 4.33.
As to `CCOCCOc1cc(C)c(-c2cccc(COc3ccc4c(c3)CC(=O)N4CC(=O)O)c2)c(C)c1`, the Ki in data set [2] and in data set [3] was > 10000 nM throughout. The Efficacy in [11] is 59%; in data set [12], 2%. The chromatographic logD in [4] is 3.41.
On to `Cc1cc(C)c(-c2cccc(COc3ccc4c(c3)OCC4CC(=O)O)c2)c(C)c1` (centres undefined), for which the EC50 in [1] came to 33 nM. Moreover, the Ki turned out to be 36 nM in data set [2] and 130 nM in [3]. Further, in [4], the chromatographic logD worked out at 4.47.
In the case of `Cc1cccc(C)c1-c1cccc(COc2ccc3c(CC(=O)O)coc3c2)c1`, the EC50 in data set [1] is 4900 nM. The molecule further displayed a chromatographic logD in [4] of 4.04.
As to `CCOCCOc1cc(C)c(-c2cccc(CNc3ccc4c(c3)OCC4CC(=O)O)c2)c(C)c1` (centres undefined), the EC50 in data set [1] amounted to 48 nM. Further, the figures for the Ki in data set [2] and in data set [3] were 43 nM and 110 nM, respectively. In addition, the chromatographic logD in data set [4] came out at 3.13.
For the molecule `Cc1cccc(C)c1-c1cccc(COc2ccc3c(c2)OCCC(C(=O)O)C3)c1` (centres undefined), the EC50 in data set [1] came out at 70 nM. Also, in [4], the chromatographic logD was determined as 4.05.
Consider `Cc1cc(OCc2ccccc2)cc(C)c1-c1cccc(COc2ccc3c(c2)OCC3CC(=O)O)c1` (centres undefined), for which, in data set [1], the concentration for a half-maximal effect (EC50) turned out to be 28 nM. The Ki in [2] worked out at 18 nM; in data set [3], 100 nM. The same molecule registered a chromatographic logD in [4] of 5.03.
As to `O=C(O)CC1COc2cc(OCc3cccc(-c4ccc5sccc5c4)c3)ccc21` (centres undefined), in data set [1], the EC50 is 180 nM. Besides, the results for the Ki in data set [2] and in [3] were 570 nM and > 10000 nM, respectively. Besides, in [4], the chromatographic logD amounted to 3.97.
The like results for `CCOCCOc1cc(C)c(-c2cccc(COc3ccc4c(c3)COC4CC(=O)O)c2)c(C)c1` (centres undefined) were, in that order, 91 nM, 390 nM, 67 nM and 3.61.
